Inhibition and IC50 data for 23 compounds are collected here from ChEMBL document CHEMBL1144884, “Synthesis, activity, and molecular modeling studies of novel human aldose reductase inhibitors based on a marine natural product” (J Med Chem, 2003).

The target of experiment [1] is T1, Aldo-keto reductase family 1 member B1 (Homo sapiens, UniProt P15121). Kind of experiment: In vitro inhibition of recombinant human aldose reductase (ALR2). A digest of the protocol:
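Recombinant human ALR2 expressed in baculovirus-infected Sf9 cells, purified by dye-affinity chromatography. Assay at 37 °C: 100 mM sodium phosphate pH 6.2, 400 mM ammonium sulfate, 5 mU/mL enzyme, 0.1 mM NADPH. DMSO-dissolved compound preincubated 5 min, then 10 mM glyceraldehyde added; A340 decrease followed 6 min.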

The target in experiment [2] is T1, Aldo-keto reductase family 1 member B1. Kind of experiment: (§1) In vitro inhibitory activity against recombinant human aldose reductase (ALR2) was determined.
Experiment [3] can be described thus: Inhibitory activity on sorbital accumulation in human retinal cells was determined. It is filed as functional, cell-based. A digest of the protocol:
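ARPE-19 human retinal cells grown in MEM with 0.5% fetal calf serum plus 50 mM glucose. Compounds added in DMSO, then 16 h at 37 °C under 5% CO2. Cells lysed with 8% perchloric acid and neutralised with KOH. Sorbitol measured by colorimetric kit. IC50 taken as the concentration halving sorbitol accumulation; mean of three experiments.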

Experiment [4] deals with T1, Aldo-keto reductase family 1 member B1. The description is as §1. The gist of the method:
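Recombinant hALR2 expressed in baculovirus-infected Sf9 cells, purified by affinity chromatography. Run at 37 °C in 100 mM sodium phosphate pH 6.2, 400 mM ammonium sulfate, 5 mU/mL enzyme, 0.1 mM NADPH. Compounds in DMSO preincubated 5 min. Started with 10 mM glyceraldehyde; A340 decrease read over 6 min.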
This is another data set of the same source.

The structures appear in SMILES notation.

Regarding `COc1cc(Br)c(Br)c(Br)c1Oc1cc(Br)cc(Br)c1OC`, the inhibition in experiment [1] worked out at 0%.

As for `COc1cc(Br)c(Br)cc1Oc1cc(Br)c(Br)cc1OC`, the inhibition in experiment [1] is 0%.

In the case of `Oc1c(Br)cc(Br)cc1Oc1c(Br)cc(Br)c(Br)c1O`, the inhibition in experiment [1] was determined as 25%.

With `Oc1c(Oc2c(O)c(Br)c(Br)c(Br)c2Br)cc(Br)c(Br)c1Br`, the IC50 in experiment [2] is 5.5 µM; in experiment [3] it was 7 µM.

The compound `O=C1NC(=O)[C@@]2(CCOc3ccc(F)cc32)N1` [SORBINIL] had an IC50 in experiment [3] of 4 µM.

Take `Oc1c(Br)cc(Oc2cc(Br)c(Br)c(Br)c2O)c(O)c1Br`: the IC50 in experiment [2] worked out at 4.4 µM; in experiment [3], 8 µM.

For `Oc1c(Oc2cc(Br)c(Br)c(Br)c2O)cc(F)c(Br)c1Br`, the IC50 in experiment [2] stood at 3.2 µM; in experiment [3] it was 11 µM.

On to `COc1c(Br)cc(Br)cc1Oc1c(Br)c(Br)c(Br)c(Br)c1OC`, for which the inhibition in experiment [1] stood at 0%.

Consider `Oc1ccc(Br)cc1Oc1cc(Br)ccc1O`, for which the inhibition in experiment [1] worked out at 32%.

`CC(=O)Oc1c(Br)cc(Br)cc1Oc1c(Br)c(Br)c(Br)c(Br)c1OC(C)=O`: the inhibition in experiment [1] was found to be 0%.

As to `Oc1c(Oc2cc(Br)c(Br)c(Br)c2O)cc(Br)c(Br)c1Br`, the IC50 in experiment [2] was 5.7 µM; in experiment [3] it was 1 µM.

`Oc1c(Oc2cc(Cl)c(Cl)c(Cl)c2O)cc(Cl)c(Cl)c1Cl`: the values for the IC50 in experiment [2] and in experiment [3] were 3.2 µM and 0.24 µM, respectively.

Take `Oc1cc(Br)c(O)c(Oc2c(O)c(Br)c(Br)c(Br)c2Br)c1`: the inhibition in experiment [1] was found to be 38%.

Turning to `COc1c(Br)c(Br)c(Br)c(Br)c1Oc1cc(O)cc(Br)c1O`, in experiment [1], the inhibition is 0%.

In experiment [3], `COc1ccc2c(C(=S)N(C)CC(=O)O)cccc2c1C(F)(F)F` [TOLRESTAT] gave an IC50 of 0.02 µM.

Regarding `COc1c(Nc2cc(Br)c(Br)c(Br)c2OC)cc(Br)c(Br)c1Br`, the inhibition in experiment [1] was 0%.

For `Oc1cc(Br)c(Br)c(Br)c1Oc1cc(Br)cc(Br)c1O`, the inhibition in experiment [1] stood at 0%.

For the compound `Nc1c(Oc2cc(Br)c(Br)c(Br)c2O)cc(Br)c(Br)c1Br`, the IC50 is 8.9 µM in experiment [2] and 6 µM in experiment [3].

For the compound `O=C(O)COc1c(Br)cc(Br)cc1Oc1c(Br)c(Br)c(Br)c(Br)c1OCC(=O)O`, the IC50 in experiment [2] stood at 25 µM.

Take `Oc1c(Br)cc(Br)cc1Oc1c(O)c(Br)c(Br)c(Br)c1Br`: the IC50 in experiment [4] was 6.4 µM; in experiment [3], 3 µM.

Consider `Oc1c(Nc2cc(Br)c(Br)c(Br)c2O)cc(Br)c(Br)c1Br`, for which the inhibition in experiment [1] came out at 18%.

Consider `COC(=O)COc1c(Br)cc(Br)cc1Oc1c(Br)c(Br)c(Br)c(Br)c1OCC(=O)OC`, for which the inhibition in experiment [1] amounted to 0%.

Turning to `Oc1cc(Br)c(Br)cc1Oc1cc(Br)c(Br)cc1O`, the inhibition in experiment [1] is 46%.

One may read the inhibition as how much of the control response was suppressed. Usually IC50 stands for the concentration needed to halve the response being measured.
